Laboratory results taken from ChEMBL document CHEMBL6109171, “Design, Synthesis, and Evaluation of a New Fluorescent Ligand for the M2 Muscarinic Acetylcholine Receptor” (ACS Med Chem Lett, 2025).
Active and inactive are the calls of the source. The rule behind the calls is not given here.

Legend:
[1] = target: Muscarinic acetylcholine receptors; M1 & M2 (Homo sapiens) (UniProt P11229+P08172); experiment: Selectivity ratio of Ki for displacement of [3H]-NMS from human muscarinic M1 receptor to Ki for displacement of [3H]-NMS from human muscarinic M2 receptor; format: protein assay
Outline: (§1)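 Membranes from CHO cells transfected with human M1–M5 receptors; competition binding against the orthosteric antagonist [3H]-N-methylscopolamine. Ki values were taken from the competition curves. Ratios divide the Ki at M1, M3, M4 or M5 by the Ki at M2 from the same assay.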

[2] = target: Muscarinic acetylcholine receptor M2 and M5 (Homo sapiens) (UniProt P08172+P08912); experiment: Selectivity ratio of Ki for displacement of [3H]-NMS from human muscarinic M5 receptor to Ki for displacement of [3H]-NMS from human muscarinic M2 receptor; format: protein assay; outline: as §1
Chain of Muscarinic acetylcholine receptor M2 and M5 (Homo sapiens) (P08912 whole entry, looked up, one chain of several): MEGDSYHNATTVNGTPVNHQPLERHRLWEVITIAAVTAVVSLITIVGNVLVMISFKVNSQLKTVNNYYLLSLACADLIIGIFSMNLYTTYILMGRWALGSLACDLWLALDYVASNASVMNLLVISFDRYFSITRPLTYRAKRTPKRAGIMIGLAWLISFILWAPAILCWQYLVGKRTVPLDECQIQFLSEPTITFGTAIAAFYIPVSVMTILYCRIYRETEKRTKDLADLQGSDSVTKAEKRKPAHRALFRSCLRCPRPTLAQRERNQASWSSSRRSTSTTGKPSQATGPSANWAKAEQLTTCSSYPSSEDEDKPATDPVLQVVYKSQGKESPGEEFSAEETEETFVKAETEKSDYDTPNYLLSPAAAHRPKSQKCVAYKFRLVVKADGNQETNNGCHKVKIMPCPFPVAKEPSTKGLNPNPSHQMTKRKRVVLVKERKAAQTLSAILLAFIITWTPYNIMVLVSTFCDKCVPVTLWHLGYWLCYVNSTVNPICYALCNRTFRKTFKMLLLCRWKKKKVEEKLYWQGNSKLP

[3] = target: Muscarinic acetylcholine receptors; M2 & M3 (Homo sapiens) (UniProt P20309+P08172); experiment: Selectivity ratio of Ki for displacement of [3H]-NMS from human muscarinic M3 receptor to Ki for displacement of [3H]-NMS from human muscarinic M2 receptor; format: protein assay; outline: as §1
[4] = target: Muscarinic acetylcholine receptor M2 and M4 (Homo sapiens) (UniProt P08173+P08172); experiment: Selectivity ratio of Ki for displacement of [3H]-NMS from human muscarinic M4 receptor to Ki for displacement of [3H]-NMS from human muscarinic M2 receptor; format: protein assay; outline: as §1
[5] = target: T1, Muscarinic acetylcholine receptor M2 (Homo sapiens, UniProt P08172); experiment: Displacement of [3H]-NMS from human muscarinic M2 receptor expressed in CHO cells; format: cell-based; outline: as §1
T1 sequence (P08172 whole entry): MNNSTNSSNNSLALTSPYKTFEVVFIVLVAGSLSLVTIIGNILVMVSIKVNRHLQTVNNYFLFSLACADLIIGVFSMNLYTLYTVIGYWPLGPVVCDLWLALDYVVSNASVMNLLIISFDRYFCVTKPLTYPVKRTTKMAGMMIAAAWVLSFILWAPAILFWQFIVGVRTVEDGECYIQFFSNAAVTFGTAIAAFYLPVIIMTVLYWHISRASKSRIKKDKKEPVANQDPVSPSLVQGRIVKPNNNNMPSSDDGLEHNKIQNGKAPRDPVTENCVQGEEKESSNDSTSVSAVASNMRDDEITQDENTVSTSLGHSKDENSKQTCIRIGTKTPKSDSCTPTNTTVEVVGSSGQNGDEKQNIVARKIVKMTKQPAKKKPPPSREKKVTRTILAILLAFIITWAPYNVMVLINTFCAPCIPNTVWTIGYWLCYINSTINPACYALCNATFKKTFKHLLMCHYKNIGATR

[6] = target: T2, Muscarinic acetylcholine receptor M2 (Homo sapiens) (UniProt P08172); conditions: HEK293T, filed as antagonist
T2 sequence (whole entry): T1 sequence (P08172 whole entry)

[7] = target: T2, Muscarinic acetylcholine receptor M2 (Homo sapiens); experiment: Binding affinity to human M2 receptor expressed in HEK293T cells measured for 3 min by confocal microscopic analysis; format: cell-based; conditions: filed as antagonist
[8] = Photostability of compound in PBS buffer at 4 W/450 nm measured after 10 mins; format: physicochemical
Outline: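 Probe in PBS (pH 7) under continuous light (4 W, 450 nm); fluorescence intensity was followed over irradiation time up to 10 min.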

[9] = target: T2, Muscarinic acetylcholine receptor M2 (Homo sapiens); experiment: Binding affinity to N-terminal human M2 receptor expressed in HEK293T cell pretreated for 5 mins in presence of atropine by BRET assay; format: cell-based; conditions: filed as antagonist, dose <= 1000.0 nM
[10] = target: T2, Muscarinic acetylcholine receptor M2 (Homo sapiens); experiment: Binding affinity to human M2 receptor expressed in HEK293T cells by two-photon microscopic analysis; format: cell-based; conditions: filed as antagonist
[11] = target: T2, Muscarinic acetylcholine receptor M2 (Homo sapiens); experiment: Binding affinity to human M2 receptor expressed in HEK293T cell membrane cells by STED microscopic analysis; format: cell membranes; conditions: filed as antagonist
[12] = target: T2, Muscarinic acetylcholine receptor M2 (Homo sapiens); experiment: Binding affinity to human M2 receptor expressed in HEK293T cells by confocal microscopic analysis; format: cell-based
[13] = Selectivity ratio of Ki for binding affinity to M5 receptor (unknown origin) to Ki for displacement of [3H]-Pirenzepine from human muscarinic M2 receptor
[14] = Selectivity ratio of Ki for binding affinity to M1 receptor (unknown origin) to Ki for displacement of [3H]-Pirenzepine from human muscarinic M2 receptor
[15] = Selectivity ratio of Ki for binding affinity to M3 receptor (unknown origin) to Ki for displacement of [3H]-Pirenzepine from human muscarinic M2 receptor
[16] = Selectivity ratio of Ki for binding affinity to M4 receptor (unknown origin) to Ki for displacement of [3H]-Pirenzepine from human muscarinic M2 receptor

Row | Compound | Ratio Ki [1] | Ratio Ki [2] | Ratio Ki [3] | Ratio Ki [4] | Ki [5] [nM] | other results
1 | CN(C)c1ccc2c(-c3ccc(C(=O)NCCN4CCN(CCCCC5CCN(CC(=O)N6c7ccccc7NC(=O)c7ccccc76)CC5)CC4)cc3C(=O)[O-])c3ccc(=[N+](C)C)cc-3oc2c1 | 10.7 | 741 | 339 | 4.1 | 0.2 | 
2 | Cc1cc(/C=C/C=C/c2ccc(N(C)C)cc2)cc(C)[n+]1CCN1CCN(CCCCC2CCN(CC(=O)N3c4ccccc4NC(=O)c4ccccc43)CC2)CC1 | 4 | 126 | 50.1 | 3.2 | 3.2 | 
3 | Cc1cc(/C=C/c2cc3c4c(c2)CCCN4CCC3)cc(C)[n+]1CCNC(=O)CCc1cn(CCCCC2CCN(CC(=O)N3c4ccccc4NC(=O)c4ccccc43)CC2)cn1 | 5.2 | 30.1 | 51.3 | 1.9 | 1.3 | 
4 | Cc1cc(/C=C/C=C/c2ccc(N(C)C)cc2)cc(C)[n+]1CCNC(=O)CCc1cn(CCCCC2CCN(CC(=O)N3c4ccccc4NC(=O)c4ccccc43)CC2)cn1 | 5.4 | 77.6 | 93.3 | 4.7 | 0.9 | 
5 | Nc1ccccc1C(=O)N1CCC(N2CCC(Cc3ccc(S(=O)(=O)c4cccc(Cl)c4)cc3)CC2)CC1 |  |  |  |  |  | Ka [6]: 8.06 10^3/s/M
6 | O=C(CCOCCOCCNC(=O)c1ccc(-c2c3cc(F)c(=O)cc-3oc3cc(O)c(F)cc23)c(C(=O)O)c1)NCCOCCOCCNc1ccccc1C(=O)N1CCC(N2CCC(Cc3ccc(S(=O)(=O)c4cccc(Cl)c4)cc3)CC2)CC1 |  |  |  |  |  | Activity [7]: Active; Stability [8]: Stable; Activity [9]: Dose-dependent-effect; Activity [10]: Active; Activity [11]: Active; Activity [12]: inactive
7 | CCN(CC)CC1CCCCN1CC(=O)N1c2ccccc2C(=O)Nc2cccnc21 (stereo not given) |  |  |  |  |  | Ratio Ki [13]: 44; Ratio Ki [14]: 7; Ratio Ki [15]: 16; Ratio Ki [16]: 4
8 | Cc1cc(/C=C/c2cc3c4c(c2)CCCN4CCC3)cc(C)[n+]1CCN1CCN(CCCCC2CCN(CC(=O)N3c4ccccc4NC(=O)c4ccccc43)CC2)CC1 | 5 | 132 | 66 | 2.8 | 1 | 
9 | CCCC(C)(C)C(=O)N(CC)CCCC1CCN(CC(=O)N2c3ccc(Cl)cc3C(=O)Nc3cccnc32)CC1 |  |  |  |  |  | Ratio Ki [13]: 48; Ratio Ki [14]: 355; Ratio Ki [15]: 26; Ratio Ki [16]: 6

Further lines, with some results ahead:

Row | Ratio Ki [1] | Ratio Ki [2] | Ratio Ki [3] | Ratio Ki [4] | Ki [5] [nM] | Compound | other results
10 | 1.4 | 14.5 | 53.7 | 0.6 | 0.7 | O=C(CCCCCNC(=O)COc1ccc(/C=C/C2=[N+]3C(=Cc4ccc(-c5cccs5)n4[B-]3(F)F)C=C2)cc1)NCCNC(=O)CCc1cn(CCCCC2CCN(CC(=O)N3c4ccccc4NC(=O)c4ccccc43)CC2)cn1 | 
11 | 3.4 | 155 | 72.4 | 2 | 1.7 | CN(C)c1ccc2c(-c3ccc(C(=O)NCCNC(=O)CCc4cn(CCCCC5CCN(CC(=O)N6c7ccccc7NC(=O)c7ccccc76)CC5)cn4)cc3C(=O)[O-])c3ccc(=[N+](C)C)cc-3oc2c1 | 
12 | 6.3 | 200 | 200 | 39.8 | 0.8 | CC1(C)C(/C=C/C=C/C=C2/N(CCCCCC(=O)NCCNC(=O)CCc3cn(CCCCC4CCN(CC(=O)N5c6ccccc6NC(=O)c6ccccc65)CC4)cn3)c3cccc(S(=O)(=O)O)c3C2(C)C)=[N+](CCCCS(=O)(=O)[O-])c2ccccc21 | 
